Assay results: ChEMBL document CHEMBL3600341, “Discovery of a series of novel compounds with moderate anti-hepatitis C virus NS3 protease activity in vitro” (Bioorg Med Chem, 2015)

experiment: Inhibition of HCV NS3/4A protease using RET S1 as substrate preincubated for 10 mins followed by substrate addition measured for 30 mins by FRET analysis; set-up: species or system Hepacivirus hominis
In short: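 NS3/4A protease activity followed by intramolecular FRET with quenched-fluorogenic substrate Ac-DED(EDANS)EEAbuY[COO]ASK(DABCYL). Buffer 30 mM HEPES pH 7.5, 40% glycerol, 10 mM DTT, 2% DMSO. Ten-dose 4-fold serial dilution of compound in DMSO; 10 min preincubation, substrate added to start. Kinetic read 30 min, ex 335 nm/em 495 nm. IC50 from percent inhibition versus inhibitor concentration.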

Row | IC50 | Compound
1 | > 100 µM | Cc1ccc(S(=O)(=O)NC(=O)[C@H](CC(C)C)NC(=O)[C@@H]2C[C@H](n3cc(-c4ccccc4)nn3)CN2C(=O)[C@@H](NC(=O)OC(C)(C)C)C(C)(C)C)cc1
2 | 72 µM | CC(C)(C)OC(=O)N[C@H](C(=O)N1C[C@@H](n2cc(-c3ccccc3)nn2)C[C@H]1C(=O)N[C@H](Cc1ccccc1)C(=O)NS(=O)(=O)C1CC1)C1CCCCC1
3 | > 100 µM | CC(C)C[C@H](NC(=O)OC(C)(C)C)C(=O)N1C[C@@H](n2cc(-c3ccccc3)nn2)C[C@H]1C(=O)N[C@H](Cc1ccccc1)C(=O)NS(=O)(=O)C1CC1
4 | > 100 µM | CC(C)(C)OC(=O)N[C@H](C(=O)N1C[C@@H](n2cc(-c3ccccc3)nn2)C[C@H]1C(=O)N[C@H](Cc1ccccc1)C(=O)NS(=O)(=O)C1CC1)C(C)(C)C
5 | > 100 µM | CC(C)C[C@H](NC(=O)[C@@H]1C[C@H](NC(=O)c2ccc3ccccc3c2)CN1C(=O)[C@@H](NC(=O)OC(C)(C)C)C(C)(C)C)C(=O)NS(=O)(=O)C1CC1
6 | 2.1 µM | Cc1cccc(Nc2ccccc2C(=O)N[C@H]2C[C@@H](C(=O)N[C@@H](CC(C)C)C(=O)NS(=O)(=O)C3CC3)N(C(=O)[C@@H](NC(=O)OC(C)(C)C)C(C)(C)C)C2)c1C

Continued, compound first:

Row | Compound | IC50
7 | Cc1ccc(S(=O)(=O)NC(=O)[C@H](CC(C)C)NC(=O)[C@@H]2C[C@H](n3cc(-c4ccccc4)nn3)CN2C(=O)[C@@H](NC(=O)c2cccs2)C2CCCCC2)cc1 | 1.9 µM
8 | Cc1ccc(S(=O)(=O)NC(=O)[C@H](CC(C)C)NC(=O)[C@@H]2C[C@H](n3cc(-c4ccccc4)nn3)CN2C(=O)[C@@H](NC(=O)c2ccco2)C(C)(C)C)cc1 | 34 µM
9 | Cc1ccc(S(=O)(=O)NC(=O)[C@H](CC(C)C)NC(=O)[C@@H]2C[C@H](n3cc(-c4ccccc4)nn3)CN2C(=O)[C@@H](NC(=O)c2ccccc2)C2CCCCC2)cc1 | 2.5 µM
10 | Cc1ccc(S(=O)(=O)NC(=O)[C@H](CC(C)C)NC(=O)[C@@H]2C[C@H](n3cc(-c4ccccc4)nn3)CN2C(=O)[C@H](Cc2ccccc2)NC(=O)OC(C)(C)C)cc1 | 5.9 µM
11 | Cc1ccc(S(=O)(=O)NC(=O)[C@H](CC(C)C)NC(=O)[C@@H]2C[C@H](n3cc(-c4ccccc4)nn3)CN2C(=O)[C@H](Cc2ccccc2)NC(=O)C(C)C)cc1 | > 100 µM
12 | Cc1ccc(S(=O)(=O)NC(=O)[C@H](CC(C)C)NC(=O)[C@@H]2C[C@H](n3cc(-c4ccccc4)nn3)CN2C(=O)[C@H](Cc2c[nH]c3ccccc23)NC(=O)OC(C)(C)C)cc1 | 5.6 µM
13 | O=C(N[C@H](C(=O)N1C[C@@H](n2cc(-c3ccccc3)nn2)C[C@H]1C(=O)N[C@H](Cc1ccccc1)C(=O)NS(=O)(=O)C1CC1)C1CCCCC1)OCc1ccccc1 | 4.5 µM
14 | O=C(N[C@H](C(=O)N1C[C@@H](n2cc(-c3ccccc3)nn2)C[C@H]1C(=O)N[C@H](Cc1ccccc1)C(=O)NS(=O)(=O)C1CC1)C1CCCCC1)c1ccccc1 | 7.4 µM
15 | CC(C)C(=O)N[C@H](C(=O)N1C[C@@H](n2cc(-c3ccccc3)nn2)C[C@H]1C(=O)N[C@H](Cc1ccccc1)C(=O)NS(=O)(=O)C1CC1)C1CCCCC1 | > 100 µM
16 | CC(C)(C)OC(=O)N[C@@H](Cc1ccccc1)C(=O)N1C[C@@H](n2cc(-c3ccccc3)nn2)C[C@H]1C(=O)N[C@H](Cc1ccccc1)C(=O)NS(=O)(=O)C1CC1 | 7.1 µM
17 | COc1ccc(C(=O)N[C@H]2C[C@@H](C(=O)N[C@@H](CC(C)C)C(=O)NS(=O)(=O)C3CC3)N(C(=O)[C@@H](NC(=O)OC(C)(C)C)C(C)(C)C)C2)cc1 | > 100 µM
18 | CCC[C@H](NC(=O)[C@@H]1[C@H]2CCC[C@H]2CN1C(=O)[C@@H](NC(=O)[C@@H](NC(=O)c1cnccn1)C1CCCCC1)C(C)(C)C)C(=O)C(=O)NC1CC1 [TELAPREVIR] | 0.45 µM
